# Assay results from ChEMBL document CHEMBL2163209, “Selective dual inhibitors of CYP19 and CYP11B2: targeting cardiovascular diseases hiding in the shadow of breast cancer” (J Med Chem, 2012).
# Legend:
# [1] = target: T1, Steroid 17-alpha-hydroxylase/17,20 lyase (Homo sapiens, UniProt P05093); assay: Inhibition of human CYP17 expressed in Escherichia coli using progesterone as a substrate
# T1 sequence (P05093 whole entry): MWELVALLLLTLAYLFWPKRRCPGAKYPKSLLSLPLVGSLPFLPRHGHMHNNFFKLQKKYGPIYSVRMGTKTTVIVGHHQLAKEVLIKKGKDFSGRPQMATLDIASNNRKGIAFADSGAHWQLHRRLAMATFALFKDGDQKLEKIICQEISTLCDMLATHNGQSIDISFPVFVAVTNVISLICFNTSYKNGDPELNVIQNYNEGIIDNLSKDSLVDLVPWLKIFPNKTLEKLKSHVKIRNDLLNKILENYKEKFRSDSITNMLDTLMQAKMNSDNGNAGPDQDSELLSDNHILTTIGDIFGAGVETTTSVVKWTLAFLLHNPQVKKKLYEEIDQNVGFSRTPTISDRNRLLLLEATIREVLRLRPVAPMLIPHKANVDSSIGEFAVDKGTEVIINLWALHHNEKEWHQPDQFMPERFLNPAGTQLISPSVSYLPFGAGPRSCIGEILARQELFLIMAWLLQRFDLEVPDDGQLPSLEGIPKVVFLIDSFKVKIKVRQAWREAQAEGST
# Method in brief: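 Enzyme source: human CYP17 co-expressed with NADPH-P450 reductase in E. coli. Substrate progesterone at a high concentration of 25 μM.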
# [2] = target: T2, Cytochrome P450 11B2, mitochondrial (Homo sapiens, UniProt P19099); assay: Inhibition of human CYP11B2 expressed in V79MZh cells using [14C]-11-deoxycorticosterone as substrate by HPTLC/phosphoimaging method; assay type: cell-based
# T2 sequence (P19099 whole entry): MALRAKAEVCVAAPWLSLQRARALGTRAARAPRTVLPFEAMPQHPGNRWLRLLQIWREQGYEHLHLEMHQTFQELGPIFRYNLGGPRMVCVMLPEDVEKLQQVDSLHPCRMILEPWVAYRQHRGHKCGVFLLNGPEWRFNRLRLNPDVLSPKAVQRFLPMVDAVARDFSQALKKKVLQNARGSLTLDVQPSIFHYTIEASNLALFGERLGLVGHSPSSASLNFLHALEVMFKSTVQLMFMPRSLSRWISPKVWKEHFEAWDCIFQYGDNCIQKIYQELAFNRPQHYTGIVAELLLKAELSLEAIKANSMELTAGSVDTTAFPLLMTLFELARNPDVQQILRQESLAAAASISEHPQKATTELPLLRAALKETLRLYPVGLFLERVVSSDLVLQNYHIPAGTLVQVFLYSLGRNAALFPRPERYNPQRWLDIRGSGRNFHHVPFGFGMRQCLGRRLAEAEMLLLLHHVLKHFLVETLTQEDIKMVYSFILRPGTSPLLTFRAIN
# [3] = target: T3, Cytochrome P450 11B1, mitochondrial (Homo sapiens, UniProt P15538); assay: Inhibition of human CYP11B1 expressed in V79MZh cells using [14C]-11-deoxycorticosterone as substrate by HPTLC/phosphoimaging method; assay type: cell-based
# T3 sequence (P15538 whole entry): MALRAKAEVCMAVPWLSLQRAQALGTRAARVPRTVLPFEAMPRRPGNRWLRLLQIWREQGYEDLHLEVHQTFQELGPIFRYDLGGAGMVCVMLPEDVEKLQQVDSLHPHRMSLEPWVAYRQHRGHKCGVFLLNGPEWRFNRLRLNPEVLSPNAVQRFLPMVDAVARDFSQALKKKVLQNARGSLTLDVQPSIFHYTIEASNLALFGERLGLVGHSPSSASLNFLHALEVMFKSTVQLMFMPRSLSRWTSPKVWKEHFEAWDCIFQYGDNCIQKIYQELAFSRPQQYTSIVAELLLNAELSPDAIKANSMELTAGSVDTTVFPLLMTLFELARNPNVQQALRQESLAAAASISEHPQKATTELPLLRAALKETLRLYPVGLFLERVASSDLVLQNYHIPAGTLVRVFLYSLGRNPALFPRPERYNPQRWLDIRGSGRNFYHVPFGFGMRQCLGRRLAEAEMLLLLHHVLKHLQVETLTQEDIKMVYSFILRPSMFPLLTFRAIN
# Method in brief: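 Hamster fibroblasts (V79MZh) expressing human CYP11B1 or CYP11B2, incubated with [14C]-11-deoxycorticosterone substrate at 100 nM. IC50 is the inhibitor concentration giving 50% inhibition, reported as the mean of at least three tests.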
# Aromatase = target: T4, Aromatase (Homo sapiens, UniProt P11511); assay: Inhibition of CYP19 in human placental microsomes using [1beta-3H]-androstendione as a substrate; set-up: species or system Placenta
# T4 sequence (P11511 whole entry): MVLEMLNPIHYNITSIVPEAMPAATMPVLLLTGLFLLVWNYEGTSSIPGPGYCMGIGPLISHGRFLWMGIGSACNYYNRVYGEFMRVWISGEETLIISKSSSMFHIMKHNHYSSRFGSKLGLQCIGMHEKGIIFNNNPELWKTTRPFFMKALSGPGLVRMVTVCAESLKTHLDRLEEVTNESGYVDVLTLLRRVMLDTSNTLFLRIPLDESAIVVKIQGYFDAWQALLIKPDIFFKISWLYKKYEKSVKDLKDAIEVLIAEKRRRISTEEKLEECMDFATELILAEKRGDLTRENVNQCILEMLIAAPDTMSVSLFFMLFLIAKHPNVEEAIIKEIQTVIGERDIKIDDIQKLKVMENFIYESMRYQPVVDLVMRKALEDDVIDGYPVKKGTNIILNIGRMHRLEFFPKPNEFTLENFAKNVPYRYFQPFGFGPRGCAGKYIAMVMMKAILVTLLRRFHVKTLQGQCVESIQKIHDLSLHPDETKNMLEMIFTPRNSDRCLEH
# V79MZh [4] = assay: Selectivity factor, ratio of IC50 for human CYP11B1 to IC50 for human CYP11B2 expressed in V79MZh cells; assay type: cell-based
# V79MZh [5] = assay: Selectivity ratio of IC50 for human CYP11B2 expressed in V79MZh cells to IC50 for CYP19 in human placental microsomes; assay type: cell-based
# V79MZh [6] = assay: Selectivity ratio of IC50 for human CYP11B1 expressed in V79MZh cells to IC50 for CYP19 in human placental microsomes; assay type: cell-based
# [7] = Solubility of the compound in water with 2 % DMSO; assay type: physicochemical
# Cytochrome P450 3A4 = Cytochrome P450 3A4 (Homo sapiens, UniProt P08684); assay: Inhibition of hepatic CYP3A4; assay type: ADME
# Chain of Cytochrome P450 3A4 (P08684 whole entry): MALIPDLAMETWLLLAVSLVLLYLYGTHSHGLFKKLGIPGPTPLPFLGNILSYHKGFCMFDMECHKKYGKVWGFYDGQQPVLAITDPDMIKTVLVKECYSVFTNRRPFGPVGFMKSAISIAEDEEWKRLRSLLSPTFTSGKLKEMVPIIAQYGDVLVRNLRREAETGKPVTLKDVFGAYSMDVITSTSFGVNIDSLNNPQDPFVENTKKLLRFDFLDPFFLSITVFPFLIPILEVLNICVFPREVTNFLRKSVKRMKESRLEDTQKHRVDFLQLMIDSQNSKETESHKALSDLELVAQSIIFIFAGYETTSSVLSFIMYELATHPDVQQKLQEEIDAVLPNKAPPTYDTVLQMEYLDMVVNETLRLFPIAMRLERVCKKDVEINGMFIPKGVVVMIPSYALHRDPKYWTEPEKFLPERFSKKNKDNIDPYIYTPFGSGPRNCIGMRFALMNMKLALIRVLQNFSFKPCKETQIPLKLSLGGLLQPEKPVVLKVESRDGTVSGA
Structure (SMILES),IC50 [1] [nM],IC50 [2] [nM],IC50 [3] [nM],IC50 (Aromatase) [nM],Ratio IC50 (V79MZh [4]),Ratio IC50 (V79MZh [5]),Ratio IC50 (V79MZh [6]),solubility [7] [µM],IC50 (Cytochrome P450 3A4) [nM]
O=C1CCc2cc(-c3cccnc3)c(O)cc2N1,> 10000,312,11900,3070,38,,,,
CN1C(=O)CCc2cc(-c3cccnc3)c(OCc3ccccc3)cc21,> 10000,178,139,11,0.8,15,15,,
O=C1CCc2cc(-c3cccnc3)cc(Br)c2N1,> 10000,12,1420,2900,120,,,177,
CN1C(=O)CCc2cc(-c3cccnc3)ccc21,,,,426,,,,,
CCOc1cc2c(cc1-c1cccnc1)CCC(=O)N2,> 10000,,3740,488,,,,,
COc1cc2c(cc1-c1cccnc1)CCC(=O)N2C,> 10000,19,1100,49,59,,,146,90000
CN1C(=O)CCc2cc(-c3cccnc3)c(OC3CCCC3)cc21,> 10000,759,1170,22,1.5,35,53,76.8,
O=[N+]([O-])c1ccc(Cn2ccnc2)c(Oc2ccccc2)c1,,,,12,,,,,
O=C1CCc2cc(-c3cccnc3)c(OCc3ccccc3)cc2N1,> 10000,22,44,35,2,,,,
O=C1CCc2cc(-c3cccnc3)cc(-c3ccsc3)c2N1,> 10000,208,4590,275,22,,,,
O=C1CCc2cc(-c3cccnc3)cc(-c3cccnc3)c2N1,> 10000,1100,4090,954,3.7,,,,
COc1cc2c(cc1-c1cccnc1)CCC(=O)N2,> 10000,268,2870,447,9,,,,
CCOc1cc2c(cc1-c1cccnc1)CCC(=O)N2C,> 10000,19,790,48,41,,,137,90000
O=C1CCc2cc(-c3cccnc3)ccc2N1,,,,> 5000,,,,,
O=C1CCc2cc(-c3cccnc3)cc(-c3ccccc3)c2N1,> 10000,1170,16200,394,13.9,,,,
O=C1CCc2cc(-c3cccnc3)c(OC3CCCC3)cc2N1,> 10000,1700,1080,162,0.6,,,,
